# Active and inactive are the calls of the source. No cut-off for these calls is given here.
# Tests used:
# [1] = test system: ALK tyrosine kinase receptor (Homo sapiens), Q9UM73 [L1196M]; assay: Inhibition of ALK L1196M mutant (unknown origin) assessed as remaining activity at 1 uM by Kinome scan method relative to control
# How it was run: (§1)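 Active-site-dependent competition-binding (KINOMEscan) panel of 468 kinases, test compound at 1 μM (from a 10 mM DMSO stock). Read-out is ctrl% = (test signal − positive control signal)/(negative control signal − positive control signal) × 100. DMSO is the negative control (100%) and a control compound is the positive control (0%). Lower ctrl% means tighter binding.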
# [2] = molecular target: BMP-2-inducible protein kinase (Homo sapiens) (UniProt Q9NSY1); assay: Inhibition of BIKE (unknown origin) assessed as remaining activity at 1 uM by Kinome scan method relative to control
# How it was run: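 KINOMEscan active-site-dependent competition-binding panel of 468 kinases, compound at 1 μM from a DMSO stock. Result reported as ctrl% = (test signal − positive control signal)/(negative control signal − positive control signal) × 100. The negative control is DMSO (100%) and the positive control is a control compound (0%). Lower ctrl% means tighter binding.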
# [3] = molecular target: Bone morphogenetic protein receptor type-1B (Homo sapiens) (UniProt O00238); assay: Inhibition of BMPR1B (unknown origin) assessed as remaining activity at 1 uM by Kinome scan method relative to control; how it was run: as §1
# Chain of Bone morphogenetic protein receptor type-1B (Homo sapiens) (O00238 whole entry): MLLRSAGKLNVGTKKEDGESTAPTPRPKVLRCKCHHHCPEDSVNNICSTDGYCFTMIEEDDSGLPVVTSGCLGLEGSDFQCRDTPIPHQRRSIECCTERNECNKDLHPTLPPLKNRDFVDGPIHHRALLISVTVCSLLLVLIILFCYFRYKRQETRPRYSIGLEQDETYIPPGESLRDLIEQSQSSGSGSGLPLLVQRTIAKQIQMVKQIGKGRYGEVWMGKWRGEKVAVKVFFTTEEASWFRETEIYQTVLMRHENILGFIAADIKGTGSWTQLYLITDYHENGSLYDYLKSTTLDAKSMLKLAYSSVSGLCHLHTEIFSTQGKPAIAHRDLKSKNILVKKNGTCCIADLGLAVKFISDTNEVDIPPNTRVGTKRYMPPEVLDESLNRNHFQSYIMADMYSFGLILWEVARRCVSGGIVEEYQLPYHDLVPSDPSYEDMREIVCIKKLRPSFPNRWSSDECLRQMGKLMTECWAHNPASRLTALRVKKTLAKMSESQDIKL
# [4] = molecular target: Cyclin-dependent kinase 7 (Homo sapiens) (UniProt P50613); assay: Inhibition of CDK7 (unknown origin) assessed as remaining activity at 1 uM by Kinome scan method relative to control
# How it was run: (§2)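 Active-site-dependent competition-binding profiling (KINOMEscan) at 1 μM against a 468-kinase panel; compound supplied from a 10 mM DMSO stock. Read-out is ctrl% = (test signal − positive control signal)/(negative control signal − positive control signal) × 100. DMSO is the negative control (100%) and a control compound the positive control (0%). Lower ctrl% means tighter binding.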
# [5] = molecular target: Casein kinase I isoform alpha-like (Homo sapiens) (UniProt Q8N752); assay: Inhibition of CSNK1A1L (unknown origin) assessed as remaining activity at 1 uM by Kinome scan method relative to control; how it was run: as §2
# [6] = molecular target: Casein kinase II subunit alpha (Homo sapiens) (UniProt P68400); assay: Inhibition of CSNK2A1 (unknown origin) assessed as remaining activity at 1 uM by Kinome scan method relative to control; how it was run: as §2
# [7] = molecular target: Discoidin domain-containing receptor 2 (Homo sapiens) (UniProt Q16832); assay: Inhibition of DDR2 (unknown origin) assessed as remaining activity at 1 uM by Kinome scan method relative to control
# [8] = test system: Epidermal growth factor receptor (Homo sapiens), P00533 [UNDEFINED MUTATION]; assay: Inhibition of EGFR E746-A750del mutant (unknown origin) assessed as remaining activity at 1 uM by Kinome scan method relative to control
# Chain of Epidermal growth factor receptor (Homo sapiens), P00533 [UNDEFINED MUTATION] (P00533 whole entry, looked up, stated change not applied): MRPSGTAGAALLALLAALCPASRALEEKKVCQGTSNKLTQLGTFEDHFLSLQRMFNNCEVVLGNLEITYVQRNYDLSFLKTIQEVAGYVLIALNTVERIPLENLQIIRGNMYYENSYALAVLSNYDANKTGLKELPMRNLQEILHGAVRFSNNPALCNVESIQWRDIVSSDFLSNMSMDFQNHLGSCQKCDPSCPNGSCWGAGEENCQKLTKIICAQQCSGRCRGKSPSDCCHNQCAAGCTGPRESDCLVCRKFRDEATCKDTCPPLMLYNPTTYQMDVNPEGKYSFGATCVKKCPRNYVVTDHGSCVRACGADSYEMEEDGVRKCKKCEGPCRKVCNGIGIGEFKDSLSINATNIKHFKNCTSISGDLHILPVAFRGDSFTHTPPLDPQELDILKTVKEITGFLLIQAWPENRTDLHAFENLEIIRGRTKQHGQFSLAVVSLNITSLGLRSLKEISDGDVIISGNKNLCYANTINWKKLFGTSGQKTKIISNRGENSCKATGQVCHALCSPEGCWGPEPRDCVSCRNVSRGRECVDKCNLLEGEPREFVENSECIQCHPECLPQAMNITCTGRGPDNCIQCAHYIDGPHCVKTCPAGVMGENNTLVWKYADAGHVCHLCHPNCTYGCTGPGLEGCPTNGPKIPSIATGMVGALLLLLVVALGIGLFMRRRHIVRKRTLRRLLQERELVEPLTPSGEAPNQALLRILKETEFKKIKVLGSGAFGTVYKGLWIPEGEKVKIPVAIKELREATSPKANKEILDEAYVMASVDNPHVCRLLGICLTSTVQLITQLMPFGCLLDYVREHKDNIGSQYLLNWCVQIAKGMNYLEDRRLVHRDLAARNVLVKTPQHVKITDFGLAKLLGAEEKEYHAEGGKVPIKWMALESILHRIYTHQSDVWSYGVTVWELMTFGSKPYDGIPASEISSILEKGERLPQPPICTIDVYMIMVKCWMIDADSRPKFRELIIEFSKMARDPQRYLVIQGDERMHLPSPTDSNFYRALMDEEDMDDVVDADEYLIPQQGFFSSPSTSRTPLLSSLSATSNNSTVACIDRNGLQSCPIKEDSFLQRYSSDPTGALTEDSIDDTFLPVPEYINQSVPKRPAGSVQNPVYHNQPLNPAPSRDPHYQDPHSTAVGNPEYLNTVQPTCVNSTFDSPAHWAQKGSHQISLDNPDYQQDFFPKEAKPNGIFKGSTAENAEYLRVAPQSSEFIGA
# [9] = test system: Fibroblast growth factor receptor 3 (Homo sapiens), P22607 [G697C]; assay: Inhibition of FGFR3 G697C mutant (unknown origin) assessed as remaining activity at 1 uM by Kinome scan method relative to control
# [10] = molecular target: Rhodopsin kinase GRK1 (Homo sapiens) (UniProt Q15835); assay: Inhibition of GRK1 (unknown origin) assessed as remaining activity at 1 uM by Kinome scan method relative to control
# [11] = molecular target: Tyrosine-protein kinase ITK/TSK (Homo sapiens) (UniProt Q08881); assay: Inhibition of ITK (unknown origin) assessed as remaining activity at 1 uM by Kinome scan method relative to control
# [12] = molecular target: Mitogen-activated protein kinase 8 (Homo sapiens) (UniProt P45983); assay: Inhibition of JNK1 (unknown origin) assessed as remaining activity at 1 uM by Kinome scan method relative to control
# [13] = molecular target: Mast/stem cell growth factor receptor Kit (Homo sapiens) (UniProt P10721); assay: Inhibition of KIT (unknown origin) assessed as remaining activity at 1 uM by Kinome scan method relative to control
# [14] = molecular target: Microtubule-associated serine/threonine-protein kinase 1 (Homo sapiens) (UniProt Q9Y2H9); assay: Inhibition of MAST1 (unknown origin) assessed as remaining activity at 1 uM by Kinome scan method relative to control
# Chain of Microtubule-associated serine/threonine-protein kinase 1 (Homo sapiens) (Q9Y2H9 whole entry, looked up): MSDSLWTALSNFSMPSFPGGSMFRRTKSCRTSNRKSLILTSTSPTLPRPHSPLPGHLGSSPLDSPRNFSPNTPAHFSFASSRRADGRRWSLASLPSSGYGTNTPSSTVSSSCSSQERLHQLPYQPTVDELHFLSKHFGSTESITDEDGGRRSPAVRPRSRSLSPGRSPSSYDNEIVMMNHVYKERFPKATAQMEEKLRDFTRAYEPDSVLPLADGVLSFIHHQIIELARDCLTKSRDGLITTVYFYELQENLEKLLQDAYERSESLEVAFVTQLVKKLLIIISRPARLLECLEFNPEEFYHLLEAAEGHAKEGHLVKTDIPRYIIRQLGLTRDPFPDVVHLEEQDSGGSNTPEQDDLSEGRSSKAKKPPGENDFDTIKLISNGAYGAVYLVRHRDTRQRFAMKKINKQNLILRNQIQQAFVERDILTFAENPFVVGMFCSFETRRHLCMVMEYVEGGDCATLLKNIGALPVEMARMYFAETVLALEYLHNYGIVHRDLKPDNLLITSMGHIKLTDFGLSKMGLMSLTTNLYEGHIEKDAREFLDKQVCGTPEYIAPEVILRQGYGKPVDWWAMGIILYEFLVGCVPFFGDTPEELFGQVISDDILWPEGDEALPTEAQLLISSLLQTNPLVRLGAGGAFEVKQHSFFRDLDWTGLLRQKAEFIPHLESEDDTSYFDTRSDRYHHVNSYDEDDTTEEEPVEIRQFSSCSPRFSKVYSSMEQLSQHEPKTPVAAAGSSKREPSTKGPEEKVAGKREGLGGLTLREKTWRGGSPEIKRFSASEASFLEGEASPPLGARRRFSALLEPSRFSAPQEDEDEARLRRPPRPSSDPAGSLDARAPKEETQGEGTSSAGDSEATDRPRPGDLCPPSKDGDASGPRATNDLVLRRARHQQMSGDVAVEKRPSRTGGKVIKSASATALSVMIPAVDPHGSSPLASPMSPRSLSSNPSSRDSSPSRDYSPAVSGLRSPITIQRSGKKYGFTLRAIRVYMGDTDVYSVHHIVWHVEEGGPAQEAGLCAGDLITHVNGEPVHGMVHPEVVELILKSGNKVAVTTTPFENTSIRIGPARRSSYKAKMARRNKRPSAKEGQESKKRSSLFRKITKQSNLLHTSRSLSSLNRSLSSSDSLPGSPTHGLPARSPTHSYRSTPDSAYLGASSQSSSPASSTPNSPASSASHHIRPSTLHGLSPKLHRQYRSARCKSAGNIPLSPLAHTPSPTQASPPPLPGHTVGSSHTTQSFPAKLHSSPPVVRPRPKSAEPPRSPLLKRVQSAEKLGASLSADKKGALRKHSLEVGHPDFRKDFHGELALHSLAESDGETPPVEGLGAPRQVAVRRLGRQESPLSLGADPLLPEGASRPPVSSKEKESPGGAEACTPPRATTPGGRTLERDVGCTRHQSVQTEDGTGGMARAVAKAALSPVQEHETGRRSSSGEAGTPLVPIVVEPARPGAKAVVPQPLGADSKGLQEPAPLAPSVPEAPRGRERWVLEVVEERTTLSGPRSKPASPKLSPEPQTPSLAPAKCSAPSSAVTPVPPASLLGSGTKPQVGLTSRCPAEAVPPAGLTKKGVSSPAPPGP
# [15] = test system: Hepatocyte growth factor receptor (Homo sapiens), P08581 [M1250T]; assay: Inhibition of MET M1250T mutant (unknown origin) assessed as remaining activity at 1 uM by Kinome scan method relative to control
# [16] = molecular target: Myosin light chain kinase (Homo sapiens) (UniProt Q32MK0); assay: Inhibition of MLCK (unknown origin) assessed as remaining activity at 1 uM by Kinome scan method relative to control
# [17] = molecular target: Serine/threonine-protein kinase Nek6 (Homo sapiens) (UniProt Q9HC98); assay: Inhibition of NEK6 (unknown origin) assessed as remaining activity at 1 uM by Kinome scan method relative to control
# [18] = molecular target: Serine/threonine-protein kinase SIK1 (Homo sapiens) (UniProt P57059); assay: Inhibition of SIK (unknown origin) assessed as remaining activity at 1 uM by Kinome scan method relative to control
# Chain of Serine/threonine-protein kinase SIK1 (Homo sapiens) (P57059 whole entry): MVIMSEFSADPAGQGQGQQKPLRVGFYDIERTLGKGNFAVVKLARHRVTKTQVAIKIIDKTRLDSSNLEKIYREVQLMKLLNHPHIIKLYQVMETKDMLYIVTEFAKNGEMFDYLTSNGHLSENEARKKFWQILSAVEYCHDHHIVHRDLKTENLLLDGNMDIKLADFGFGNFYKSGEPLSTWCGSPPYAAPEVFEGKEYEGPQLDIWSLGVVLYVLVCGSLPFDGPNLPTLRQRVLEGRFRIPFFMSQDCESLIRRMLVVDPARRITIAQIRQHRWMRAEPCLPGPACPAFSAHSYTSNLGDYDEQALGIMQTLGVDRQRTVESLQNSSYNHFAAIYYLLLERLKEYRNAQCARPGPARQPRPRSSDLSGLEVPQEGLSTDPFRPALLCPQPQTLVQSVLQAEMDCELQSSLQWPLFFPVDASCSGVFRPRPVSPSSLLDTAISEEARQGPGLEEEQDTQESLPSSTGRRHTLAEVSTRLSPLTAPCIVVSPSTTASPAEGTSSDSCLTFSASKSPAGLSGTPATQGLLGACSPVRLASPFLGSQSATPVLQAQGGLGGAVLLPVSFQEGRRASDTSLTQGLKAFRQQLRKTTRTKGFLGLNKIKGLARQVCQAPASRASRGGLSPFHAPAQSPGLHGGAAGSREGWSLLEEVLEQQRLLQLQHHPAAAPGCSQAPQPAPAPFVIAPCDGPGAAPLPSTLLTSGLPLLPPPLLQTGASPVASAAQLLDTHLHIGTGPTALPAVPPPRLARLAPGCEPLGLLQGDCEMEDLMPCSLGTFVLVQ
# [19] = molecular target: Proto-oncogene tyrosine-protein kinase Src (Homo sapiens) (UniProt P12931); assay: Inhibition of SRC (unknown origin) assessed as remaining activity at 1 uM by Kinome scan method relative to control
# [20] = molecular target: Tyrosine-protein kinase SYK (Homo sapiens) (UniProt P43405); assay: Inhibition of SYK (unknown origin) assessed as remaining activity at 1 uM by Kinome scan method relative to control
# [21] = molecular target: Tyrosine-protein kinase receptor Tie-1 (Homo sapiens) (UniProt P35590); assay: Inhibition of TIE1 (unknown origin) assessed as remaining activity at 1 uM by Kinome scan method relative to control
# [22] = molecular target: Serine/threonine-protein kinase tousled-like 2 (Homo sapiens) (UniProt Q86UE8); assay: Inhibition of TLK2 (unknown origin) assessed as remaining activity at 1 uM by Kinome scan method relative to control
# [23] = molecular target: Serine/threonine-protein kinase ULK3 (Homo sapiens) (UniProt Q6PHR2); assay: Inhibition of ULK3 (unknown origin) assessed as remaining activity at 1 uM by Kinome scan method relative to control
# [24] = molecular target: Mitogen-activated protein kinase kinase kinase 20 (Homo sapiens) (UniProt Q9NYL2); assay: Inhibition of ZAK (unknown origin) assessed as remaining activity at 1 uM by Kinome scan method relative to control
# Chain of Mitogen-activated protein kinase kinase kinase 20 (Homo sapiens) (Q9NYL2 2-800 limits assumed): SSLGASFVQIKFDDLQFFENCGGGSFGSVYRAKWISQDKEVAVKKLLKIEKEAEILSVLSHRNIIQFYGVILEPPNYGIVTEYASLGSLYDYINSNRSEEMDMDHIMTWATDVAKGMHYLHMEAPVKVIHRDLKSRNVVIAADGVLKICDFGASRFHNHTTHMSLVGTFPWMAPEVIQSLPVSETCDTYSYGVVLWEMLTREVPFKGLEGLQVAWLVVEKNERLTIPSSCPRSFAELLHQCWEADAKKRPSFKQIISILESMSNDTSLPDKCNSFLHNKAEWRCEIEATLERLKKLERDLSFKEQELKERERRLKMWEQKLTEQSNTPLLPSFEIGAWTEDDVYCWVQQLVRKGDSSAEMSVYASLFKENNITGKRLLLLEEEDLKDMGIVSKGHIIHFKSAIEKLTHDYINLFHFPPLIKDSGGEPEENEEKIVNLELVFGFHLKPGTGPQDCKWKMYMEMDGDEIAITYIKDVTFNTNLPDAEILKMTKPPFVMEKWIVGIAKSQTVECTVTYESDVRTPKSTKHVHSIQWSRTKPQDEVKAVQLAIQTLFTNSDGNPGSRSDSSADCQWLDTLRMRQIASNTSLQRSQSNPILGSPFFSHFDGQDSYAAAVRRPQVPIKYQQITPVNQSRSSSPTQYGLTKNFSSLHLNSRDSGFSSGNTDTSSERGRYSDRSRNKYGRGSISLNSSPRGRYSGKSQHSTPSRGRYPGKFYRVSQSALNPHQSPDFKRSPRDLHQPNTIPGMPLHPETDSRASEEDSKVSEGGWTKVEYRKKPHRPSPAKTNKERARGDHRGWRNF
# [25] = Tmax in male Sprague-Dawley rat at 5 mg/kg, iv measured for 24 hrs by LC-MS/MS analysis; type: ADME, organism-based; details: in vivo
# [26] = Apparent volume of distribution in male Sprague-Dawley rat at 5 mg/kg, iv measured for 24 hrs by LC-MS/MS analysis; type: ADME, organism-based; details: in vivo, read-out: Vz
# How it was run: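 Sprague-Dawley rats, single intravenous or oral dose. Parameters (half-life, AUC, bioavailability) reported in a supplementary table.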
# Mus musculus [27] = assay: Protection against APAP induced liver injury in mouse assessed as decrease in mortality rate at 1 mg/kg, ip administered at 2.5 hrs; type: functional, organism-based
# Mus musculus [28] = assay: Protection against CCl4-induced mouse assessed as low dead cells at 1 mg/kg, ip administration daily for 10 days by TUNEL staining; type: functional, organism-based; details: Liver, time 10.0 day
compound,measurement,setting,value
CN1C(=O)c2sccc2N(C)c2nc(Nc3ccc(S(N)(=O)=O)cc3)ncc21,Activity,[1],100%
same,Activity,[2],95%
same,Activity,[3],26%
same,Activity,[4],60%
same,Activity,[5],93%
same,Activity,[6],94%
same,Activity,[7],100%
same,Activity,[8],82%
same,Activity,[9],95%
same,Activity,[10],94%
same,Activity,[11],97%
same,Activity,[12],81%
same,Activity,[13],100%
same,Activity,[14],80%
same,Activity,[15],81%
same,Activity,[16],87%
same,Activity,[17],97%
same,Activity,[18],100%
same,Activity,[19],100%
same,Activity,[20],90%
same,Activity,[21],100%
same,Activity,[22],100%
same,Activity,[23],84%
same,Activity,[24],82%
same,Tmax,[25],4.98 min
same,Vd,[26],7.1 L/kg
same,Activity,Mus musculus [27],Active
same,Activity,Mus musculus [28],Active
